Measured values: ChEMBL document CHEMBL4196105, “Discovery of β-Arrestin Biased Ligands of 5-HT7R” (J Med Chem, 2018)

Assays:
[1] = Cmax in ICR mouse at 50 mg/kg, po by LC-MS/MS analysis; format: ADME, organism-based; set-up: dose 50 mg/kg, route oral; details: in vivo
Summary of the method: (§1)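 Male ICR mice, 7~8 weeks, 30 ± 5 g; single dose 5 mg/kg IV (n = 5) or 50 mg/kg oral (n = 4). Plasma protein-precipitated with acetonitrile containing internal standard, then LC-MS/MS. Non-compartmental analysis; AUClast by trapezoidal rule. Mean ± SD.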

CYP2C19 = CYP2C19 (Homo sapiens, UniProt P33261); experiment: Inhibition of CYP2C19 in human liver microsomes assessed as remaining activity at 10 uM using S-mephenytoin as substrate preincubated for 5 mins followed by addition of NADPH generating system measured after 15 mins by LC-MS analysis; format: ADME; details: probe S-mephenytoin, read-out: Activity
Summary of the method: (§2)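 Human liver microsomes 0.25 mg/ml in 0.1 M phosphate, pH 7.4, with a probe cocktail: phenacetin 50 μM, diclofenac 10 μM, S-mephenytoin 100 μM, dextromethorphan 5 μM, midazolam 2.5 μM. Test compound at 10 μM versus 0 μM control. 5 min at 37 °C, then NADPH-generating system for 15 min. Acetonitrile quench; metabolites measured by LC/MS as % remaining activity.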

Mus musculus [2] = experiment: Toxicity in ICR mouse assessed as mortality at 5 mg/kg, iv; format: organism-based; details: in vivo
Summary of the method: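 Observed in male ICR mice (7~8 weeks, 30 ± 5 g; n = 5) during a pharmacokinetic study after a single intravenous dose. Mice were held at 23 ± 3° and about 55% ± 10% humidity with standard feed and tap water. Blood was drawn via carotid artery from 0.08 to 8 h after dosing.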

CYP2C9 = CYP2C9 (Homo sapiens, UniProt P11712); experiment: Inhibition of CYP2C9 in human liver microsomes assessed as remaining activity at 10 uM using diclofenac as substrate preincubated for 5 mins followed by addition of NADPH generating system measured after 15 mins by LC-MS analysis; format: ADME; details: probe diclofenac, read-out: Activity; summary of the method: as §2
Mus musculus [3] = experiment: Toxicity in ICR mouse assessed as mortality at 50 mg/kg, po; format: organism-based; details: in vivo
Summary of the method: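 Observed in male ICR mice (7~8 weeks, 30 ± 5 g; n = 4) during a pharmacokinetic study after a single oral dose. Mice were held at 23 ± 3° and about 55% ± 10% humidity with standard feed and tap water. Blood was drawn via carotid artery from 0.25 to 8 h after dosing.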

[4] = Tmax in ICR mouse at 50 mg/kg, po by LC-MS/MS analysis; format: ADME, organism-based; details: in vivo
Summary of the method: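 Male ICR mice, 7~8 weeks, 30 ± 5 g, given a single oral dose of 50 mg/kg (n = 4). Carotid-artery blood was sampled at 0, 0.25, 0.5, 1, 2, 4, 6 and 8 h. Plasma was protein-precipitated with acetonitrile containing internal standard and quantified by LC-MS/MS on a C18 gradient. Parameters came from non-compartmental analysis and are reported as mean ± SD.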

CYP2D6 = CYP2D6 (Homo sapiens, UniProt P10635); experiment: Inhibition of CYP2D6 in human liver microsomes assessed as remaining activity at 10 uM using dextromethorphan as substrate preincubated for 5 mins followed by addition of NADPH generating system measured after 15 mins by LC-MS analysis; format: ADME; details: probe dextromethorphan, read-out: Activity; summary of the method: as §2
Mus musculus [5] = experiment: Sleep promoting activity in C57B1/6J mouse assessed as decrease in total rapid eye movement sleep time at 30 mg/kg, ip measured over 8 hrs by electroencephalogram method; format: functional; set-up: scale not given: the % may be the effect or the level left
Summary of the method: (§3)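 Adult male C57Bl/6J mice, 10 weeks old, with parietal EEG screw electrodes implanted under ketamine. EEG and EMG recorded for 8 h from 9 AM, starting one day before dosing as baseline. On test day, 30 mg/kg i.p. at the start of the light phase, with EEG/EMG recorded for 8 h and scored in 2-h bins. n = 6-9 per group; mean ± SEM versus vehicle.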

[6] = Apparent volume of distribution at steady state in ICR mouse at 5 mg/kg, iv by LC-MS/MS analysis; format: ADME, organism-based; details: in vivo, read-out: Vdss; summary of the method: as §1
[7] = AUClast in ICR mouse at 5 mg/kg, iv by LC-MS/MS analysis; format: ADME, organism-based; set-up: dose 5 mg/kg, time 0 - last, route intravenous; details: in vivo; summary of the method: as §1
[8] = Terminal half-life in ICR mouse at 50 mg/kg, po by LC-MS/MS analysis; format: ADME, organism-based; details: in vivo, read-out: beta t1/2 (converted); summary of the method: as §1
[9] = AUClast in ICR mouse at 50 mg/kg, po by LC-MS/MS analysis; format: ADME, organism-based; set-up: dose 50 mg/kg, route oral, time 0 - last; details: in vivo; summary of the method: as §1
CYP3A4 = CYP3A4 (Homo sapiens, UniProt P08684); experiment: Inhibition of CYP3A4 in human liver microsomes assessed as remaining activity at 10 uM using midazolam as substrate preincubated for 5 mins followed by addition of NADPH generating system measured after 15 mins by LC-MS analysis; format: ADME; details: probe midazolam, read-out: Activity; summary of the method: as §2
[10] = AUC (0 to infinity) in ICR mouse at 50 mg/kg, po by LC-MS/MS analysis; format: ADME, organism-based; set-up: dose 50 mg/kg, time infinity, route oral; details: in vivo; summary of the method: as §1
[11] = Tmax in ICR mouse at 5 mg/kg, iv by LC-MS/MS analysis; format: ADME, organism-based; details: in vivo; summary of the method: as §1
Mus musculus [12] = experiment: Sleep promoting activity in C57B1/6J mouse assessed as increase in total non-rapid eye movement sleep time at 30 mg/kg, ip measured over 8 hrs by electroencephalogram method; format: functional; summary of the method: as §3
[13] = Stability in human liver microsomes assessed as drug recovery at 1 uM preincubated for 5 mins followed by addition of NADPH generation system and measured after 30 mins by LC-MS analysis; format: ADME, microsome; details: read-out: Drug recovery
Summary of the method: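 Human liver microsomes 0.5 mg/ml in 0.1 M phosphate, pH 7.4, with 1 μM compound. Preincubated 5 min at 37 °C, then NADPH-generating system added for 30 min at 37 °C. Acetonitrile with internal standard added to stop the reaction, centrifuged, and supernatant analysed by LC/MS as % remaining.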

[14] = Clearance in ICR mouse at 5 mg/kg, iv by LC-MS/MS analysis; format: ADME, organism-based; details: in vivo; summary of the method: as §1
[15] = AUC (0 to infinity) in ICR mouse at 5 mg/kg, iv by LC-MS/MS analysis; format: ADME, organism-based; set-up: dose 5 mg/kg, time infinity, route intravenous; details: in vivo; summary of the method: as §1
[16] = Cmax in ICR mouse at 5 mg/kg, iv by LC-MS/MS analysis; format: ADME, organism-based; set-up: dose 5 mg/kg, route intravenous; details: in vivo; summary of the method: as §1
Homo sapiens [17] = species on record: Homo sapiens; experiment: Selectivity index, ratio of Ki for human 5-HT5A receptor to Ki for human 5-HT7 receptor
Summary of the method: (§4)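 Selectivity index taken as Ki at the other 5-HT receptor subtype divided by Ki at 5-HT7R, each from [3H]LSD membrane binding run by the NIMH PDSP. Ki values are means of at least three experiments in triplicate.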

Homo sapiens [18] = species on record: Homo sapiens; experiment: Selectivity index, ratio of Ki for human 5-HT3 receptor to Ki for human 5-HT7 receptor; summary of the method: as §4
Homo sapiens [19] = species on record: Homo sapiens; experiment: Selectivity index, ratio of Ki for human 5-HT1A receptor to Ki for human 5-HT7 receptor; summary of the method: as §4
[20] = target: 5-hydroxytryptamine receptor 7 (Homo sapiens, UniProt P34969); experiment: Displacement of [3H]LSD from human 5-HT7 receptor expressed in HEK cell membranes after 1.5 hrs by microbeta scintillation counting method
5-hydroxytryptamine receptor 7, sequence (P34969 whole entry): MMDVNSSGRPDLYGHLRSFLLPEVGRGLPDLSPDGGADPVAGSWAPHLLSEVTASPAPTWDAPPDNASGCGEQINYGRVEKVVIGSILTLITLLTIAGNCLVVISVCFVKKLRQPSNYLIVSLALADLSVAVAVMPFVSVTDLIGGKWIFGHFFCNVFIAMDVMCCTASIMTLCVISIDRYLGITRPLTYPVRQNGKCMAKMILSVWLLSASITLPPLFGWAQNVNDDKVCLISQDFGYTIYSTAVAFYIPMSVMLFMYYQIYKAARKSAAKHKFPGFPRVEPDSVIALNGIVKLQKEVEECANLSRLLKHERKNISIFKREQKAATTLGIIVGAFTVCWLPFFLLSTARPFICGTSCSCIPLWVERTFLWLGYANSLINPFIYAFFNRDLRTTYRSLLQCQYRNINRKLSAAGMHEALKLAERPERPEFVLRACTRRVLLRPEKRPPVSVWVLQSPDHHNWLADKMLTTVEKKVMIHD

CYP2C9, sequence (P11712 whole entry): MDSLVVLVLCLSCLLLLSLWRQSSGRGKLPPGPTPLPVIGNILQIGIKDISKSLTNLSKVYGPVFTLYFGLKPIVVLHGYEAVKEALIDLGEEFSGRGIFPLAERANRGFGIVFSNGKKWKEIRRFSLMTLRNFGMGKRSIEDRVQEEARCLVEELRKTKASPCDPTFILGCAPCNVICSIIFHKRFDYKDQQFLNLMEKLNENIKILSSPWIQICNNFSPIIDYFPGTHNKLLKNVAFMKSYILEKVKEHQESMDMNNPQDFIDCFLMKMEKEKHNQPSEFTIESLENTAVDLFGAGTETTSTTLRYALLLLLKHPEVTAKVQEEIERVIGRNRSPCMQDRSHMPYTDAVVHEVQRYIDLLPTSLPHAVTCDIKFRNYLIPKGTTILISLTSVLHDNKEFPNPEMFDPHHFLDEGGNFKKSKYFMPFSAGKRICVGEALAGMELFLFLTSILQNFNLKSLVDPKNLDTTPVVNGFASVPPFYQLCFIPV
CYP3A4, sequence (P08684 whole entry): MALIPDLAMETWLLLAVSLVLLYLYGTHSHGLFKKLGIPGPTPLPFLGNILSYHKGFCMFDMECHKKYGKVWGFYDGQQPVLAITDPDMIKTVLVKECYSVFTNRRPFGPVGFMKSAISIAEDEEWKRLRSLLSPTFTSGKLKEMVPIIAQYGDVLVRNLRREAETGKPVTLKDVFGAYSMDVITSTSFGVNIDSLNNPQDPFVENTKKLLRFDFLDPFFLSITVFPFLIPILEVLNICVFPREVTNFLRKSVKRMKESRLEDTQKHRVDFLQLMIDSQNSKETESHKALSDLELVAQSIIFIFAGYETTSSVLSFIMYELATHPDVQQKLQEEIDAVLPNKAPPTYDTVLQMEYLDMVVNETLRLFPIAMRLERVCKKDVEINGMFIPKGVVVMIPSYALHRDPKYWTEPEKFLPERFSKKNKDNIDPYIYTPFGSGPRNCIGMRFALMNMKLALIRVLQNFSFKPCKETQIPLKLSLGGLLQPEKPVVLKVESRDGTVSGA
CYP2D6, sequence (P10635 whole entry): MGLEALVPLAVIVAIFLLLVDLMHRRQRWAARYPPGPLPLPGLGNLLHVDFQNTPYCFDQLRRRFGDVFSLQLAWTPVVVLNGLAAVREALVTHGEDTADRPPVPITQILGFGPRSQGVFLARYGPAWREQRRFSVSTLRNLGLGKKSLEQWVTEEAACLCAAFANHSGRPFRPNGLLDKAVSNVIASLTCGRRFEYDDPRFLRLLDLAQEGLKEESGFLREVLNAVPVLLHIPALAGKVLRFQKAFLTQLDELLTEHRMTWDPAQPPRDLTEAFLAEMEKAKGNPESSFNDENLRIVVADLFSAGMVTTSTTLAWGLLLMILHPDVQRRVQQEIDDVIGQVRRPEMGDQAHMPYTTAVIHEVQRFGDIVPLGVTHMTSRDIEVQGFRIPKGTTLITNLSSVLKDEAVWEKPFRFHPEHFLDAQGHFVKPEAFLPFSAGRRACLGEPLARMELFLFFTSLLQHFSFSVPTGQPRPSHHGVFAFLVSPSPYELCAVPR
CYP2C19, sequence (P33261 whole entry): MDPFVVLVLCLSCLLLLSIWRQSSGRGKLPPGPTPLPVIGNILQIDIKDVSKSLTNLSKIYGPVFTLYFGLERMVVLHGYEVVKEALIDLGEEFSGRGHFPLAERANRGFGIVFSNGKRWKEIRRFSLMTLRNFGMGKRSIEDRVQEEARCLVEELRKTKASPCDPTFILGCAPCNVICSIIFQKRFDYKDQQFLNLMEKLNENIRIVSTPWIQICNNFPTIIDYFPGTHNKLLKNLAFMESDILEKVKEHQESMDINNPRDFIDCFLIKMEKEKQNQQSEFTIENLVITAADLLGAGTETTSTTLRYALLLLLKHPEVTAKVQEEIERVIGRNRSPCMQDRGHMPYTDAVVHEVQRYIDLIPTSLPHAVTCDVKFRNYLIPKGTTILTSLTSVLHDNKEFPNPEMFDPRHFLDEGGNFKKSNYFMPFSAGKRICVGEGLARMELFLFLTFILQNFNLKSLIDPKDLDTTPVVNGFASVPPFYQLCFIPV

SMILES: Clc1ccc(-c2n[nH]c3c2CCNCC3)cc1
- Cmax [1]: 11800 ng/mL
- activity at 0.25 h, 10 µM (CYP2C19): > 100%
- Activity (Mus musculus [2]): Non-Toxic
- activity at 0.25 h, 10 µM (CYP2C9): > 100%
- Activity (Mus musculus [3]): Non-Toxic
- Tmax [4]: 1.37 h
- activity at 0.25 h, 10 µM (CYP2D6): 75.7%
- Activity (Mus musculus [5]): 36.7%
- Vd [6]: 2.47 L/kg
- AUC(0-t) [7]: 4900 ng·h/mL
- half-life [8]: 2.77 h
- AUC(0-t) [9]: 53700 ng·h/mL
- activity at 0.25 h, 10 µM (CYP3A4): 95.4%
- AUC(0-inf) [10]: 64300 ng·h/mL
- Tmax [11]: 6.6 min
- Activity (Mus musculus [12]): 21.4%
- remaining at 0.5 h, 1 µM [13]: 82.4%
- clearance [14]: 16 mL/min/kg
- AUC(0-inf) [15]: 5210 ng·h/mL
- Cmax [16]: 2200 ng/mL

SMILES: Cc1ccc(-c2noc3c2CCNCC3)cc1
- Ratio Ki (Homo sapiens [17]): 70.9
- Ratio Ki (Homo sapiens [18]): 26.3

SMILES: Fc1ccc(-c2n[nH]c3c2CCNCC3)cc1
- Ratio Ki (Homo sapiens [19]): 18
- Ki [20]: 104 nM
